Results taken from ChEMBL document CHEMBL3526049 (Drug Metab Dispos, 2012).

Assays:
Brain [1] = assay: Drug uptake in MDR1A knockout Sprague-Dawley rat brain at 1 mg/kg, iv; format: ADME, organism-based; parameters: dose 1 mg/kg, route intravenous; settings: in vivo
Liver [2] = assay: Drug uptake in MDR1A knockout Sprague-Dawley rat liver at 1 mg/kg, iv; format: ADME, organism-based; parameters: dose 1 mg/kg, route intravenous; settings: in vivo
Kidney [3] = assay: Drug uptake in MDR1A knockout Sprague-Dawley rat kidney at 1 mg/kg, iv; format: ADME, organism-based; parameters: dose 1 mg/kg, route intravenous; settings: in vivo
Brain [4] = assay: Drug uptake in BCRP knockout Sprague-Dawley rat brain at 1 mg/kg, iv; format: ADME, organism-based; parameters: dose 1 mg/kg, route intravenous; settings: in vivo
Liver [5] = assay: Drug uptake in BCRP knockout Sprague-Dawley rat liver at 1 mg/kg, iv; format: ADME, organism-based; parameters: dose 1 mg/kg, route intravenous; settings: in vivo
Kidney [6] = assay: Drug uptake in BCRP knockout Sprague-Dawley rat kidney at 1 mg/kg, iv; format: ADME, organism-based; parameters: dose 1 mg/kg, route intravenous; settings: in vivo
[7] = Drug excretion in bile duct-cannulated BCRP knockout Sprague-Dawley rat bile at 1 mg/kg, iv up to 24 hrs; format: ADME, organism-based; parameters: dose 1 mg/kg, route intravenous; settings: read-out: Drug excretion
Method in brief: (§1)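 Male Sprague-Dawley rats with bile-duct and femoral cannulation, housed in metabolism cages. Given an IV bolus of 1 mg/kg in 2 ml/kg 50% Cremophor EL in ethanol. Urine, bile and feces collected in toto 0–24 h, with cage wash at 24 h. Amounts quantified by LC-MS/MS and expressed as % of dose; n=6–12.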

[8] = Drug excretion in bile duct-cannulated MRP2 knockout Sprague-Dawley rat bile at 1 mg/kg, iv up to 24 hrs; format: ADME, organism-based; parameters: dose 1 mg/kg, route intravenous; settings: read-out: Drug excretion; method in brief: as §1
[9] = Drug excretion in bile duct-cannulated wild-type Sprague-Dawley rat urine at 1 mg/kg, iv up to 24 hrs; format: ADME, organism-based; parameters: dose 1 mg/kg, route intravenous; settings: read-out: Drug excretion; method in brief: as §1
[10] = Drug excretion in bile duct-cannulated MDR1A knockout Sprague-Dawley rat urine at 1 mg/kg, iv up to 24 hrs; format: ADME, organism-based; parameters: dose 1 mg/kg, route intravenous; settings: read-out: Drug excretion
Method in brief: (§2)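 Male Sprague-Dawley Mdr1a knockout rats with bile duct and femoral cannulas, housed in metabolism cages. […] Urine, bile and feces were collected in total over 0–24 h, and cage wash was taken at 24 h.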

[11] = Drug excretion in bile duct-cannulated BCRP knockout Sprague-Dawley rat urine at 1 mg/kg, iv up to 24 hrs; format: ADME, organism-based; parameters: dose 1 mg/kg, route intravenous; settings: read-out: Drug excretion; method in brief: as §1
[12] = Drug excretion in bile duct-cannulated MRP2 knockout Sprague-Dawley rat urine at 1 mg/kg, iv up to 24 hrs; format: ADME, organism-based; parameters: dose 1 mg/kg, route intravenous; settings: read-out: Drug excretion; method in brief: as §1
[13] = Drug excretion in bile duct-cannulated MDR1A knockout Sprague-Dawley rat bile at 1 mg/kg, iv up to 24 hrs; format: ADME, organism-based; parameters: dose 1 mg/kg, route intravenous; settings: read-out: Drug excretion; method in brief: as §2
[14] = Volume of distribution at steady state in MDR1A knockout Sprague-Dawley rat at 1 mg/kg, iv by LC-MS/MS analysis; format: ADME, organism-based; parameters: dose 1 mg/kg, route intravenous; settings: in vivo, read-out: Vdss
Method in brief: (§3)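 Male Sprague-Dawley rats (knockout or wild type matched for age and weight), femoral artery and vein cannulated, at least 2 days recovery. Crossover design: IV bolus 1 mg/kg on day 0 (saline with 0.2 M equivalents HCl), oral gavage 10 mg/kg on day 3 (water with 0.2 M equivalents HCl). Arterial plasma sampled to 24 h (Mdr1a oral arm to 4 h). Analysed by LC-MS/MS and noncompartmental analysis.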

[15] = Volume of distribution at steady state in wild-type Sprague-Dawley rat at 1 mg/kg, iv by LC-MS/MS analysis; format: ADME, organism-based; parameters: dose 1 mg/kg, route intravenous; settings: in vivo, read-out: Vdss; method in brief: as §3
[16] = Volume of distribution at steady state in BCRP knockout Sprague-Dawley rat at 1 mg/kg, iv by LC-MS/MS analysis; format: ADME, organism-based; parameters: dose 1 mg/kg, route intravenous; settings: in vivo, read-out: Vdss; method in brief: as §3
Rattus norvegicus [17] = assay: Clearance in MRP2 knockout Sprague-Dawley rat at 1 mg/kg, iv by LC-MS/MS analysis; settings: in vivo
[18] = Clearance in BCRP knockout Sprague-Dawley rat at 1 mg/kg, iv by LC-MS/MS analysis; settings: in vivo
[19] = Clearance in MDR1A knockout Sprague-Dawley rat at 1 mg/kg, iv by LC-MS/MS analysis; settings: in vivo
[20] = Clearance in wild-type Sprague-Dawley rat at 1 mg/kg, iv by LC-MS/MS analysis; settings: in vivo
[21] = AUC (infinity) in wild-type Sprague-Dawley rat at 1 mg/kg, iv by LC-MS/MS analysis; format: ADME, organism-based; parameters: time infinity, dose 1 mg/kg, route intravenous; settings: plasma
[22] = AUC (infinity) in MDR1A knockout Sprague-Dawley rat at 1 mg/kg, iv by LC-MS/MS analysis; format: ADME, organism-based; parameters: time infinity, dose 1 mg/kg, route intravenous; settings: plasma
[23] = AUC (infinity) in BCRP knockout Sprague-Dawley rat at 1 mg/kg, iv by LC-MS/MS analysis; format: ADME, organism-based; parameters: time infinity, dose 1 mg/kg, route intravenous; settings: plasma
Rattus norvegicus [24] = assay: AUC (infinity) in MRP2 knockout Sprague-Dawley rat at 1 mg/kg, iv by LC-MS/MS analysis; format: ADME, organism-based, Plasma; parameters: time infinity, dose 1 mg/kg, route intravenous; settings: in vivo
[25] = Half life in wild-type Sprague-Dawley rat at 1 mg/kg, iv by LC-MS/MS analysis; format: ADME, organism-based; parameters: dose 1 mg/kg, route intravenous; settings: in vivo; method in brief: as §3
[26] = Half life in MDR1A knockout Sprague-Dawley rat at 1 mg/kg, iv by LC-MS/MS analysis; format: ADME, organism-based; parameters: dose 1 mg/kg, route intravenous; settings: in vivo; method in brief: as §3
[27] = Half life in BCRP knockout Sprague-Dawley rat at 1 mg/kg, iv by LC-MS/MS analysis; format: ADME, organism-based; parameters: dose 1 mg/kg, route intravenous; settings: in vivo; method in brief: as §3

## CC(=O)O[C@H]1C(=O)[C@@]2(C)[C@H]([C@H](OC(=O)c3ccccc3)[C@]3(O)C[C@H](OC(=O)[C@H](O)[C@@H](NC(=O)c4ccccc4)c4ccccc4)C(C)=C1C3(C)C)[C@]1(OC(C)=O)CO[C@@H]1C[C@@H]2O [PACLITAXEL]
Brain [1]
  Drug uptake: Active
Liver [2]
  Drug uptake: Active
Kidney [3]
  Drug uptake: Active
Brain [4]
  Drug uptake: Active
Liver [5]
  Drug uptake: Active
Kidney [6]
  Drug uptake: Active
[7]
  dose excreted at 24 h: 0.1%
[8]
  dose excreted at 24 h: 0.2%
[9]
  dose excreted at 24 h: 3.1%
[10]
  dose excreted at 24 h: 0.14%
[11]
  dose excreted at 24 h: 2%
[12]
  dose excreted at 24 h: 4.5%
[13]
  dose excreted at 24 h: 0%
[14]
  Vd: 38.1 L/kg
[15]
  Vd: 30.3 L/kg
[16]
  Vd: 29.1 L/kg
Rattus norvegicus [17]
  CL: 9.1 L/h/kg
[18]
  clearance: 6.1 L/h/kg
[19]
  clearance: 4 L/h/kg
[20]
  clearance: 6.7 L/h/kg
[21]
  AUC(0-inf): 0.172 µg·h/mL
[22]
  AUC(0-inf): 0.303 µg·h/mL
[23]
  AUC(0-inf): 0.171 µg·h/mL
Rattus norvegicus [24]
  AUC: 0.375 µg·h/mL
[25]
  half-life: 7.2 h
[26]
  half-life: 12.2 h
[27]
  half-life: 6.4 h
